Assay results taken from ChEMBL document CHEMBL4715761, “LAT1 activity of carboxylic acid bioisosteres: Evaluation of hydroxamic acids as substrates” (Bioorg Med Chem Lett, 2016).

target: T1, Large neutral amino acids transporter small subunit 1 (Homo sapiens, UniProt Q01650); assay: Inhibition of human LAT1 expressed in HEK293-T-Rex cells assessed as inhibition of [3H]-gabapentin uptake by scintillation counting cis-inhibition assay relative to BCH inhibition (RV = 100%); type: cell-based
T1 sequence (Q01650 whole entry): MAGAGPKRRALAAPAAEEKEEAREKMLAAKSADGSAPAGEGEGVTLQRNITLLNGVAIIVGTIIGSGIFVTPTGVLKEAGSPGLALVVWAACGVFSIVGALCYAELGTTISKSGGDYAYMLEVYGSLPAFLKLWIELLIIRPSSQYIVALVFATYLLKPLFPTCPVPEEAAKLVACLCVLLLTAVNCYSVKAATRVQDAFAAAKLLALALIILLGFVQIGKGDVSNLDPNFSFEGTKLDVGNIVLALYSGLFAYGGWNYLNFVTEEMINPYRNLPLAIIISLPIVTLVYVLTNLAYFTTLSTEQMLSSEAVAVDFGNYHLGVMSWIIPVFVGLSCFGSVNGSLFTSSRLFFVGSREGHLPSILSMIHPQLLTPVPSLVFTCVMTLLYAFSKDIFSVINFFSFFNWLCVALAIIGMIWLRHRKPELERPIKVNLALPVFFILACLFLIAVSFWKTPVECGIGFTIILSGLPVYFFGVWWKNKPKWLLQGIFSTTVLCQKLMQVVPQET

Going from CSCC[C@H](N)C(=O)O [METHIONINE] to CSCC[C@H](N)C(=O)NO, the IC50 rises from 180 µM to > 200 µM.

Going from CC[C@H](C)[C@H](N)C(=O)O [ISOLEUCINE] to CC[C@H](C)[C@H](N)C(=O)NO, the IC50 rises from 150 µM to > 200 µM. The first is the more potent here.

Going from CC(C)C[C@H](N)C(N)=O to CC(C)C[C@H](N)C(=O)O [LEUCINE], the IC50 falls from > 200 µM to 87 µM.

CC(C)C[C@H](N)C(=O)NO and CONC(=O)[C@@H](N)CC(C)C cannot be ordered by IC50: > 200 µM for the first, > 200 µM for the second.

NCC(=O)NO and NCC(=O)O [GLYCINE] cannot be ordered by IC50: > 200 µM for the first, > 200 µM for the second.

target: T1, Large neutral amino acids transporter small subunit 1; assay: Inhibition of human LAT1 expressed in HEK293-T-Rex cells assessed as inhibition of [3H]-gabapentin uptake at 200 uM by scintillation counting cis-inhibition assay; type: cell-based
In short: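 HEK cells overexpressing human LAT1; test compound at 200 μM added during [3H]-gabapentin uptake (cis-inhibition). Reported as % inhibition relative to background signal without test compound; cell data at least in triplicate.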

In order of rising inhibition:
1. N[C@@H](Cc1ccccc1)c1nnn[nH]1  11%
2. CS(=O)(=O)NC(=O)[C@@H](N)Cc1ccc(O)cc1  12%
3. CS(=O)(=O)NC(=O)[C@@H](N)Cc1ccccc1  15%
4. NCC(=O)O [GLYCINE]  33%
5. N[C@@H](Cc1c[nH]c2ccccc12)C(=O)NO  35%
6. NCC(=O)NO  38%
7. N[C@@H](Cc1ccc(O)cc1)C(=O)NO  39%
8. CC(C)C[C@H](N)C(=O)NO  50%
